Experimental findings from ChEMBL document CHEMBL1122793, “Synthesis, characterization, and properties of a group of platinum (IV) complexes” (J Med Chem, 1984) are described below.

Holding throughout (format): functional, cell-based
Common to all, as to conditions: Mus musculus

Assay [1] relates to L1210. Briefly: Compound was evaluated for antitumor activity against 10e 6 L1210 cells implanted intraperitoneally into mice after treatment on day 1(maximum percentage toxicity). Put shortly: (§1)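 Mice received 10⁶ L1210 ascites cells ip and were treated ip on day 1 only. Treatment groups had six mice. The optimal dose was recorded in mg/kg, and activity was recorded as the maximum percent T/C, as defined in ref 9.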

Assay [2] concerns L1210. Briefly: Compound was evaluated for antitumor activity against 10e 6 L1210 cells implanted intraperitoneally into mice after treatment on days 1-5 (maximum percentage toxicity). Summed up:
(§2)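 Mice were implanted ip with 10⁶ L1210 ascites cells and treated ip on days 1-5, with the dose given in mg/kg per injection. Groups had six mice each. The read-out was the optimal dose and the maximum percent T/C, as defined in ref 9.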

Assay [3] concerns L1210. Briefly: Compound was evaluated for antitumor activity against 10e 6 L1210 cells implanted intraperitoneally into mice after treatment on day 1(reference 9). Put shortly: as §1
Assay [4] has as its system L1210. Briefly: Compound was evaluated for antitumor activity against 10e 6 L1210 cells implanted intraperitoneally into mice after treatment on day 1. Put shortly: as §1
The test system of assay [5] is L1210. Put plainly: Compound was evaluated for antitumor activity against 10e 6 L1210 cells implanted intraperitoneally into mice after treatment on days 1-9.
Assay [6] has as its system L1210. Put plainly: Compound was evaluated for antitumor activity against 10e 6 L1210 cells implanted intraperitoneally into mice after treatment on day 1(maximum percentage toxicity)(reference 9). Put shortly: as §1
The subject of assay [7] is L1210. Briefly: Compound was evaluated for antitumor activity against 10e 6 L1210 cells implanted intraperitoneally into mice after treatment on days 1-5. Put shortly: as §2
Assay [8] deals with L1210. Briefly: Compound was evaluated for antitumor activity against 10e 6 L1210 cells implanted intraperitoneally into mice after treatment on days 1-9 (maximum percentage toxicity).

Dichloro-diammonium-platinum: the T/C in assay [1] worked out at 150%; in assay [2], 157%; in assay [6] it was 164%; in assay [8], 193%. For the same substance, the Optimal dose in assay [3] came to 120 mg/kg; in assay [4], 48 mg/kg; in assay [5], 20 mg/kg; in assay [7], 12 mg/kg.

As to Dichloro-dibromo-diammonium platinum, the T/C in assay [1] was found to be 136%; in assay [2] it was 129%. In addition, the Optimal dose in assay [4] stood at 12 mg/kg; in assay [7], 0.75 mg/kg.

As to Tetrachloro-diammonium platinum, the T/C came to 121% in assay [1] and 114% in assay [2]. The results for the Optimal dose in assay [4] and in assay [7] were 32 mg/kg and 4 mg/kg, respectively.
